Data: ChEMBL document CHEMBL1127533, “Presynaptic cholinergic modulators as potent cognition enhancers and analgesic drugs. 2. 2-Phenoxy-, 2-(phenylthio)-, and 2-(phenylamino)alkanoic acid esters” (J Med Chem, 1994)
Calls of active or inactive are those of the source.

How the values were obtained:
[1] = organism: Mus musculus; assay: Analgesic activity in male albino Swiss-Webster mice in hotplate test; type: functional
How it was run: (§1)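 Mouse hot-plate assay after Woolfe, with the plate held at 52.5 ± 0.1 °C and a 45 s cutoff. Groups held 8–20 mice. Analgesic potency is expressed as the ED50.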

[2] = test system: Mus musculus; assay: Analgesic potency was evaluated as effective dose after subcutaneous administration.; type: functional; how it was run: as §1
[3] = organism: Mus musculus; assay: Compound was evaluated for analgesic activity, in male albino Swiss-Webster mice with hotplate test and maximum level of analgesia reached is evaluated; type: functional
How it was run: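 Mouse hot-plate at 52.5 ± 0.1 °C with a 45 s cutoff. Each compound was given at its maximal nontoxic dose, defined as no visible behavioural change to blinded observers. Efficacy = (max reaction time − pretest)/(same for morphine-HCl 8 mg/kg sc) × 100.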

[4] = biological target: Muscarinic acetylcholine receptor; assay: The compound is evaluated for binding affinity against central muscarinic receptor by using [3H]- QNB as radioligand; type: protein assay
[5] = test system: Mus musculus; assay: Analgesic potency was evaluated as Effective Dose 50 after subcutaneous administration. Standard error given in parenthesis; type: functional; conditions: sc; how it was run: as §1
[6] = Mus musculus, sc, read-out: ED50

| SMILES | Analgesic activity [1] | ED50 [2, 6] | also measured |
| --- | --- | --- | --- |
| CN1C2CCC1CC(OC(=O)C(Oc1ccc(Cl)cc1)c1ccccc1)C2 (stereo not drawn) | inactive | – | – |
| CC(C(=O)OC1CC2CCC(C1)N2C)C(=O)c1ccc(Cl)cc1 (stereo not drawn) | 30 | 34 mg/kg | – |
| CCC(Oc1ccc(Cl)cc1)C(=O)OCCCN(C)C (stereo not drawn) | inactive | – | – |
| CC(Oc1ccc(Br)cc1)C(=O)OC1CC2CCC(C1)N2C (stereo not drawn) | 86 | 31 mg/kg | – |
| CCC(C(=O)OC1CC2CCC(C1)N2C)N(C)c1ccc(Cl)cc1.O=C(O)/C=C\C(=O)O (stereo not drawn) | 85 | 38 mg/kg | – |
| CC(Nc1ccccc1)C(=O)OC1CC2CCC(C1)N2C.Cl (stereo not drawn) | 74 | 32 mg/kg | – |
| CC(Oc1ccc(C(C)(C)C)cc1)C(=O)OC1CC2CCC(C1)N2C (stereo not drawn) | inactive | – | – |
| CN1C2CCC1CC(OC(=O)C(C)(C)Oc1ccc(Cl)cc1)C2 (stereo not drawn) | 52 | 23 mg/kg | – |
| CSc1ccc(OC(C)C(=O)OC2CC3CCC(C2)N3C)cc1.O=C(O)/C=C\C(=O)O (stereo not drawn) | 21 | 43 mg/kg | – |
| Cc1cc(OC(C)C(=O)OC2CC3CCC(C2)N3C)ccc1Cl (stereo not drawn) | inactive | – | – |
| CCC(Oc1ccccc1)C(=O)OC1CC2CCC(C1)N2C (stereo not drawn) | 35 | 31 mg/kg | – |
| CC(C(=O)OC1CC2CCC(C1)N2C)N(C)c1ccc(Cl)cc1.O=C(O)/C=C\C(=O)O (stereo not drawn) | 86 | 29 mg/kg | – |
| CN1C2CCC1CC(OC(=O)COc1ccccc1)C2 (stereo not drawn) | inactive | – | – |
| CC(COC1CC2CCC(C1)N2C)Sc1ccc(Cl)cc1 (stereo not drawn) | inactive | – | – |
| CC(Sc1ccc(Cl)cc1)C(=O)OC1CC2CCC(C1)N2C.O=C(O)/C=C\C(=O)O (racemic) | 72 | 19 mg/kg | – |
| CC(Oc1ccc(Cl)c(Cl)c1)C(=O)OC1CC2CCC(C1)N2C.O=C(O)/C=C\C(=O)O (stereo not drawn) | 50 | 22 mg/kg | – |
| CC[C@@H](Oc1ccc(Cl)cc1)C(=O)OC1CC2CCC(C1)N2C (stereo partly drawn) | 89 | 14 mg/kg | – |
| CC(Oc1cccc(Cl)c1)C(=O)OC1CC2CCC(C1)N2C (stereo not drawn) | 62 | 26 mg/kg | – |
| CC(Oc1ccc(Cl)cc1)C(=O)OC1CC2CCC(C1)N2Cc1ccccc1 (stereo not drawn) | inactive | – | – |
| CC(Oc1ccc(Cl)cc1)C(=O)OC1CC2CCC(C1)N2C.O=C(O)/C=C\C(=O)O (stereo in doubt; 12) | 26 | – | ED50 [2]: 21 mg/kg |
| Cc1ccc(SC(C)C(=O)OC2CC3CCC(C2)N3C)cc1.O=C(O)/C=C\C(=O)O (stereo not drawn) | 33 | 7 mg/kg | – |
| CC[C@H](Sc1ccc(Cl)cc1)C(=O)OC1CC2CCC(C1)N2C (stereo partly drawn) | 38 | 14 mg/kg | – |
| CCC(Oc1ccc(Cl)c2ccccc12)C(=O)OC1CC2CCC(C1)N2C (stereo not drawn) | inactive | – | – |
| CC(C(=O)OC1CC2CCC(C1)N2C)[S+]([O-])c1ccccc1 (stereo not drawn) | inactive | – | – |
| CCN(CC)CCOC(=O)C(C)Oc1ccc(Cl)cc1 (stereo not drawn) | inactive | – | – |

| SMILES | Analgesic activity [1] | ED50 [2, 6] | also measured |
| --- | --- | --- | --- |
| CC(Oc1ccc(Cl)cc1)C(=O)NC1CC2CCC(C1)N2C.Cl (stereo not drawn) | 33 | 36 mg/kg | – |
| CC(Nc1ccc(Cl)cc1)C(=O)OC1CC2CCC(C1)N2C (stereo not drawn) | 33 | 31 mg/kg | – |
| CC(Oc1ccc(C(F)(F)F)cc1)C(=O)OC1CC2CCC(C1)N2C (stereo not drawn) | 44 | 26 mg/kg | – |
| CCC(Oc1cccc2ccccc12)C(=O)OC1CC2CCC(C1)N2C (stereo not drawn) | inactive | – | – |
| CC(Oc1ccc(Cl)c2ccccc12)C(=O)OC1CC2CCC(C1)N2C (stereo not drawn) | inactive | – | – |
| CC(=O)OCC(Oc1ccc(Cl)cc1)C(=O)OC1CC2CCC(C1)N2C (stereo not drawn) | 25 | 23 mg/kg | – |
| CCC(Oc1ccc(Cl)cc1)C(=O)OCC#CCN(CC)CC (stereo not drawn) | inactive | – | – |
| CCC(Oc1ccc(Cl)cc1)C(=O)OC1CCN(C)CC1 (stereo not drawn) | inactive | – | – |
| CC(Oc1ccc(F)cc1)C(=O)OC1CC2CCC(C1)N2C.O=C(O)/C=C\C(=O)O (racemic) | 91 | 33 mg/kg | – |
| CC(Oc1ccc([S+](C)[O-])cc1)C(=O)OC1CC2CCC(C1)N2C (stereo not drawn) | inactive | – | – |
| CCC(Sc1ccccc1)C(=O)OC1CC2CCC(C1)N2C (stereo in doubt; (-)-42) | 53 | – | ED50 [2]: 13 mg/kg |
| CC(C)C(Sc1ccc(Cl)cc1)C(=O)OC1CC2CCC(C1)N2C.O=C(O)/C=C\C(=O)O (stereo not drawn) | 41 | 41 mg/kg | – |
| CC(Oc1ccc(Cl)cc1)C(=O)OC1CC2CCC(C1)N2 (stereo not drawn) | inactive | – | – |
| CC(Oc1ccc(-c2ccccc2)cc1)C(=O)OC1CC2CCC(C1)N2C (stereo not drawn) | inactive | – | – |
| CC(Oc1ccc(Cl)cc1)C(=O)OC1CC2CCC(C1)N2C.O=C(O)/C=C\C(=O)O (racemic) | – | 32 mg/kg | Analgesic activity [3]: 90 |
| CCC(Oc1ccc2ccccc2c1)C(=O)OC1CC2CCC(C1)N2C (stereo not drawn) | inactive | – | – |
| CC(Oc1ccccc1)C(=O)OC1CC2CCC(C1)N2C (stereo not drawn) | inactive | – | – |
| CC(Sc1ccc(F)cc1)C(=O)OC1CC2CCC(C1)N2C (stereo not drawn) | 41 | 15 mg/kg | – |
| CC[C@H](Oc1ccc(Cl)cc1)C(=O)OC1CC2CCC(C1)N2C (stereo partly drawn) | 56 | 18 mg/kg | – |
| CCC(Sc1ccccc1)C(=O)OC1CC2CCC(C1)N2C (racemic) | 103 | – | Ki [4]: 22.7 nM; ED50 [2]: 18 mg/kg |
| CCC(Oc1ccc2cc(Br)ccc2c1)C(=O)OC1CC2CCC(C1)N2C.O=C(O)/C=C\C(=O)O (stereo not drawn) | 32 | 42 mg/kg | – |
| CN1C2CCC1CC(OC(=O)CCOc1ccccc1)C2.O=C(O)/C=C\C(=O)O (stereo not drawn) | – | – | Analgesic activity [3]: 28; ED50 [5]: 22 mg/kg |
| C[C@H](Sc1ccc(Cl)cc1)C(=O)OC1CC2CCC(C1)N2C (stereo partly drawn) | 34 | 16 mg/kg | – |
| C[C@@H](Sc1ccc(Cl)cc1)C(=O)OC1CC2CCC(C1)N2C (stereo partly drawn) | 61 | 14 mg/kg | – |
| CC(Oc1ccc(Cl)cc1)C(=O)OC1CCN(C)CC1 (stereo not drawn) | inactive | – | – |

| SMILES | Analgesic activity [1] | ED50 [2, 6] | also measured |
| --- | --- | --- | --- |
| CCN1C2CCC1CC(OC(=O)C(C)Oc1ccc(Cl)cc1)C2.O=C(O)/C=C\C(=O)O (stereo not drawn) | 42 | 42 mg/kg | – |
| CC[C@@H](Sc1ccc(Cl)cc1)C(=O)OC1CC2CCC(C1)N2C (stereo partly drawn) | 64 | 11 mg/kg | – |
| CCN(CC)CC#CCOC(=O)C(C)Oc1ccc(Cl)cc1 (stereo not drawn) | inactive | – | – |
| CC(COC1CC2CCC(C1)N2C)Oc1ccc(Cl)cc1 (stereo not drawn) | 64 | 44 mg/kg | – |
| CC(Oc1ccc(C#N)cc1)C(=O)OC1CC2CCC(C1)N2C.O=C(O)/C=C\C(=O)O (stereo not drawn) | 53 | 31 mg/kg | – |
| CCC(Oc1ccc(Cl)cc1)C(=O)OC1CC2CCC(C1)N2C.O=C(O)/C=C\C(=O)O (racemic) | 99 | 20 mg/kg | Ki [4]: 174 nM |
| CCC(Oc1ccc(Cl)cc1)C(=O)OC1CC2CCC(C1)N2CC (stereo not drawn) | 45 | 32 mg/kg | – |
| CC(C)C(Oc1ccc(Cl)cc1)C(=O)OC1CC2CCC(C1)N2C (stereo not drawn) | inactive | – | – |
| CCC(Sc1ccc(Cl)cc1)C(=O)OC1CC2CCC(C1)N2C (racemic) | 79 | 20 mg/kg | – |
| CCC(Oc1ccc(F)cc1)C(=O)OC1CC2CCC(C1)N2C (stereo not drawn) | 94 | 37 mg/kg | – |
| CC(Oc1cccc2ccccc12)C(=O)OC1CC2CCC(C1)N2C (stereo not drawn) | inactive | – | – |
| CN1C2CCC1CC(OC(=O)C(Cc1ccccc1)Oc1ccc(Cl)cc1)C2 (stereo not drawn) | inactive | – | – |
| CCC(COC1CC2CCC(C1)N2C)Sc1ccc(Cl)cc1 (stereo not drawn) | 53 | 39 mg/kg | – |
| CC(Sc1ccccc1)C(=O)OC1CC2CCC(C1)N2C.O=C(O)/C=C\C(=O)O (stereo not drawn) | 62 | 30 mg/kg | – |
| CC(Oc1ccc2ccccc2c1)C(=O)OC1CC2CCC(C1)N2C.O=C(O)/C=C\C(=O)O (stereo not drawn) | 86 | 34 mg/kg | – |
| C[C@H](Oc1ccc(Cl)cc1)C(=O)OC1CC2CCC(C1)N2C (stereo partly drawn) | 37 | 17 mg/kg | – |
| C[C@H](Oc1ccc(F)cc1)C(=O)OC1CC2CCC(C1)N2C (stereo partly drawn) | 65 | 23 mg/kg | – |
| CCC(COC1CC2CCC(C1)N2C)Oc1ccc(Cl)cc1 (stereo not drawn) | inactive | – | – |
| CCC(Sc1ccccc1)C(=O)OC1CC2CCC(C1)N2C (single isomer, unassigned; (+)) | 86 | 16 mg/kg | – |
| C[C@@H](Oc1ccc(F)cc1)C(=O)OC1CC2CCC(C1)N2C (stereo partly drawn) | 106 | 21 mg/kg | – |
| CC(Oc1ccc2cc(Br)ccc2c1)C(=O)OC1CC2CCC(C1)N2C (stereo not drawn) | inactive | – | – |
| CC(Oc1ccccc1Cl)C(=O)OC1CC2CCC(C1)N2C (stereo not drawn) | inactive | – | – |
| C[C@@H](Oc1ccc(Cl)cc1)C(=O)OC1CC2CCC(C1)N2C (stereo partly drawn) | 68 | 16 mg/kg | – |
| CC(Sc1ccc(Br)cc1)C(=O)OC1CC2CCC(C1)N2C (stereo not drawn) | 33 | 35 mg/kg | – |
